# Screening data: PubChem BioAssay, Sanford-Burnham Center for Chemical Genomics
# SUMO1-SIM PPI: modulators of human SUMO1-mediated protein-protein interactions | AID 602429 | SUMO1 binding to a labelled peptide, TR-FRET, 1 h | 360,000 tested, 0.33% active | inhibition, % at 20 µM | P63165; in the data active = inhibition above about 37%
# LMPTP inh: LMPTP (human) inhibition; recombinant LMPTP-A, OMFP fluorogenic substrate, fluorescence intensity; inhibition, % at 20 µM; 360,000 tested, 0.22% active; AID 651560;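 active = compounds that cut the enzyme signal by at least half of the control window in the single-dose screen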;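 note: plate controls were DMSO wells with enzyme plus substrate for no effect and substrate without enzyme for full effect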
#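 Test system – LMPTP-A enzyme · Amount – LMPTP-A at 0.625 nM final in the reaction · Buffer or medium – Bis-Tris pH 6.0, DTT, detergent · Reagent – OMFP 400 µM · Doses – single 20 µM dose · Schedule – reaction 50 min, room temperature, dark · Detection – fluorescence intensity of OMFP turnover product · Evaluation – percent inhibition versus substrate-only and uninhibited controls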
# NadD inh: NadD (S. aureus) enzyme inhibition; purified NadD enzyme, colorimetric absorbance read-out; inhibition, % at 20 µM; 360,000 tested, 0.78% active; in the data active = inhibition above about 26%
# Scp1 inh: inhibitors of human Scp-1 phosphatase; Q9GZU7; Recombinant Scp1, phosphopeptide, malachite green phosphate absorbance; inhibition, % at 20 µM; 340,000 tested, 0.88% active;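 active = inhibition above about 50% at 20 µM, limit read from the data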;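 note: plate controls were DMSO wells with enzyme for no effect and wells lacking enzyme for full effect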
#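 Material – SCP-1 phosphatase catalytic domain, residues 76-261 · Buffer or medium – Acidic Tris acetate buffer with magnesium and detergent · Also added – Phospho 17-mer peptide substrate · Compound – single 20 µM dose, 1% DMSO · Times – 45 min room-temperature reaction, 5 min colour, 30 min stabiliser · Technique – Phosphate-binding colour reagent, absorbance read at 630 nm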
# STEP block: blocks human striatal-enriched tyrosine phosphatase | inhibition, % at 20 µM | P54829 | recombinant STEP, OMFP fluorogenic substrate, fluorescence | 360,000 tested, 0.25% active;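 active = inhibition at 20 µM, scaled per plate between control wells, above about 37%, limit read from the data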;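 note: 0% = DMSO with enzyme and substrate and 100% = substrate only without enzyme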
#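 medium = Bis-Tris buffer pH 6.0, 2.5 mM DTT, 0.005% Tween 20 | test system = STEP (striatal-enriched tyrosine phosphatase) enzyme, cell-free | measure = normalized % inhibition | compound dosing = 20 µM, 1% DMSO | also added = 25 µM OMFP | schedule = reaction 20 min, ambient temperature | measured by = fluorescence read at 480 nm ex / 540 nm em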
# DNMT1 block: inhibitors of human DNMT1; DNMT1 molecular beacon, Hinp1I cleavage, fluorescence; AID 588458; inhibition (reported as % activation of signal), % at 10 µM; 360,000 tested, 0.83% active; in the data active = inhibition above about 50%
# Target sequence (P26358 504-1616 limits assumed): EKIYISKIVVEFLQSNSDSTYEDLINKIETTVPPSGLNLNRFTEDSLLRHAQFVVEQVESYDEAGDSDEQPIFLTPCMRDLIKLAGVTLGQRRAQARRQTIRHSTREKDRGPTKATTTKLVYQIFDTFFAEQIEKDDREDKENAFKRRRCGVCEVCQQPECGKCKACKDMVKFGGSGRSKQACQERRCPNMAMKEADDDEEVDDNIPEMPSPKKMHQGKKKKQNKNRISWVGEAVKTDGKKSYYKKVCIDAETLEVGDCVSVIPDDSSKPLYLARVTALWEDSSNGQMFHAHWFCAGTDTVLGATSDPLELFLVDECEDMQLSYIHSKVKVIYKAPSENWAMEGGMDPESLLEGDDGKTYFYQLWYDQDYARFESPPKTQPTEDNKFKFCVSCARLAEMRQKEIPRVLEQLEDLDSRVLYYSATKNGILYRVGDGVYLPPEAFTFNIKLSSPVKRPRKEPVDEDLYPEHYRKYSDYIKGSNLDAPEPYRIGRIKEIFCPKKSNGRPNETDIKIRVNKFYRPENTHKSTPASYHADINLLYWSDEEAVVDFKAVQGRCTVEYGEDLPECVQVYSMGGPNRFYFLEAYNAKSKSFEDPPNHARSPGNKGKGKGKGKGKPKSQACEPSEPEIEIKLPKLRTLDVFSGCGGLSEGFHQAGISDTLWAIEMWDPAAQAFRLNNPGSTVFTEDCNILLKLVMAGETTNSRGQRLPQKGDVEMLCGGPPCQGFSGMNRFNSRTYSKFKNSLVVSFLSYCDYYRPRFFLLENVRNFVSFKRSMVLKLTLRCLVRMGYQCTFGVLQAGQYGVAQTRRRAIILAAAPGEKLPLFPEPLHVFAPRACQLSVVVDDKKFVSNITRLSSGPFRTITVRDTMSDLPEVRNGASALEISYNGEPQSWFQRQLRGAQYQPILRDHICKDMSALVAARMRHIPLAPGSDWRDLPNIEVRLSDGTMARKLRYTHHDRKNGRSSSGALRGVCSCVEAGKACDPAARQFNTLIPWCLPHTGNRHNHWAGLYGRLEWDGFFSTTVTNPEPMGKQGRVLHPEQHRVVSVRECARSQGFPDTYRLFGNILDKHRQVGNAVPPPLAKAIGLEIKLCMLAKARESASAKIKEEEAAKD
# Scp-1 conf: Scp-1 (human) inhibition, single-dose confirmed; shares compounds with Scp1 inh; recombinant SCP-1 catalytic domain, phosphate release, malachite green absorbance; inhibition, % at 20 µM; 2,500 tested, 61% active; AID 540281;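 note: plate controls were DMSO with enzyme for no effect and buffer wells lacking enzyme for full effect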
# MG interference: colorimetric interference in Scp-1 counter-screen; shares compounds with Scp1 inh; Colorimetric interference counterscreen, malachite green absorbance 630 nm; apparent inhibition (interference), % at 20 µM; 2,500 tested, under 10 active;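 note: compounds added after enzyme reaction finished so only phosphate colour detection is probed; plate controls were DMSO wells with completed Scp-1 reaction for no effect and substrate wells lacking enzyme for full effect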
# Scp1 DSF: binds human Scp-1, shifting its melting temperature; shares compounds with Scp1 inh; Recombinant SCP1, Sypro Orange thermal shift Tm; thermal shift relative to vanadate control, % at 40 µM; 1,500 tested, 25% active; AID 540329;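 active = substances whose mean melting-temperature shift, as a percentage of the reference inhibitor's shift, reaches about 5.3%, limit read from the data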;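 note: 0% = Tm of DMSO wells and 100% = Tm with sodium orthovanadate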
# Starred values were filed as active, the others as inactive; nt = no result shown. Hits are enriched below; roughly 2.3% of the tested compounds scored in any of these assays.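 Rule for the calls, unless noted: active = inhibition of at least 30% at 20 µM; inactive = the rest.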
SMILES,SUMO1-SIM PPI,LMPTP inh,NadD inh,Scp1 inh,STEP block,DNMT1 block,Scp-1 conf,MG interference,Scp1 DSF
O=C(N/N=C/c1cc([N+](=O)[O-])ccc1O)c1ccc2c(c1)OCCO2,-12,4,9,64*,6,-3,48*,-6,-3
O=C(NCc1ccccc1OC(F)(F)F)C1CCC(=O)N(Cc2cccc(F)c2)C1 (centres undefined),5,-1,-1,-10,-3,0,nt,nt,nt
COc1ccc(-n2c(Cc3cccn3C)nnc2SCC(=O)NCc2ccc(F)cc2)cc1,6,0,6,90*,-3,0,-2,-8,nt
Cc1ccc(C)c(NC(=O)CSc2ncnc3nc[nH]c23)c1,-2,0,15,58*,0,1,-19,-16,nt
COC(=O)c1cc(C(=O)OC)n(Cc2ccc(Cl)cc2Cl)n1,4,0,-5,-6,1,5,nt,nt,nt
O=c1c2ccccc2nc(-c2ccc(F)cc2)n1NCc1ccccc1O,5,-1,2,-3,1,-3,nt,nt,nt
COc1ccc(CC(=O)NNC(=O)COc2ccc3ccccc3c2)cc1,-1,16,-3,57*,2,41,52*,-14,-17
O=C(Nc1ccccc1)C1Cc2c(-c3ccc4c(c3)OCO4)ccnc2O1 (centres undefined),5,1,0,nt,-3,5,nt,nt,nt
CCc1ccc(NC(=O)CCc2nc3sc4c(c3c(=O)[nH]2)CCCC4)cc1,-2,2,9,7,1,21,nt,nt,nt
N=C1C(c2nc(-c3cccc([N+](=O)[O-])c3)cs2)=C(O)CN1NC(=O)c1ccco1,-7,48,12,68*,10,-3,-9,-15,nt
CC(=O)COc1coc(CN2CCN(c3ccc(F)cc3)CC2)cc1=O,3,0,-5,51*,-3,-1,-6,-8,nt
CCNc1nc(NCC)n2c(SCC(=O)Nc3ccc(OC(F)F)cc3)nnc2n1,20,4,2,68*,2,49,39*,-11,-13
CCOC(=O)c1c(C)[nH]c(C(=O)OCC(=O)Nc2cc(Cl)ccc2OC)c1C,-2,-2,-5,-2,0,22,nt,nt,nt
COc1ccc(NC(=O)COC(=O)c2cc3c(s2)CCC3)cc1,1,19,-2,57*,32,66*,63*,-12,-2
CC(C)C(=O)Nc1cc2c3c(c1)CCC(=O)N3CCC2,5,0,4,-7,-1,-2,nt,nt,nt
COc1ccc2c(c1)[N+](C)(C)C(C)(C)C=C2C,1,-2,17,93*,-2,-4,86*,-12,-21
CC(C)NC(=O)N(C)C[C@H]1Oc2ccc(NC(=O)c3ccncc3)cc2C(=O)N([C@H](C)CO)C[C@@H]1C,-5,0,26,73*,0,7,18,-18,nt
O=C(O)/C=C\C(=O)Nc1cccc(NC(=O)c2ccccc2)c1,7,-1,9,1,1,-2,nt,nt,nt
CCO[C@@H]1OC(C(=O)O)=C[C@H](c2ccc(C(F)(F)F)cc2)[C@H]1CCCO,0,1,4,0,2,3,nt,nt,nt
Cn1c(C(=O)N2CCN(c3ccc(Cl)cc3)CC2)cc2c(=O)[nH]c3ccccc3c21,7,4,17,-3,3,-20,nt,nt,nt
CCCc1n(CC(O)COC2CCCCC2)c2ccccc2[n+]1C (centres undefined),1,-1,5,100*,1,-1,77*,-7,-23
NS(=O)(=O)c1ccc(NC(=S)Nc2ccc(F)c(F)c2)cc1,-4,-1,-2,60*,-3,2,-2,-11,nt
N#Cc1ccc(S(=O)(=O)N2CCN(Cc3cccs3)CC2)cc1,5,2,0,-7,-3,1,nt,nt,nt
O=c1c(O[C@@H]2O[C@H](CO)C(O)C2O)c(-c2ccc(O)c(O)c2)oc2cc(O)cc(O)c12 (some centres undefined),-5,-1,-1,-15,0,14,nt,nt,nt
CC(/C=N\NC(=O)c1ccc2c(c1)OCO2)c1ccccc1 (centres undefined),-4,-1,-7,-8,0,5,nt,nt,nt
SMILES,SUMO1-SIM PPI,LMPTP inh,NadD inh,Scp1 inh,STEP block,DNMT1 block,Scp-1 conf,MG interference,Scp1 DSF
CCn1c2ccccc2c2nnc(SCC(=O)c3c(N)n(C)c(=O)n(C)c3=O)nc21,6,-1,15,63*,12,-17,-3,-10,nt
O=C(CSc1nc2sc3c(c2c(=O)n1-c1ccccc1)CCCC3)N/N=C/c1ccccc1C(=O)O,5,1,12,78*,76*,5,49*,-8,-5
CC1Sc2ccccc2N(Cc2ccc(OC(F)(F)F)cc2)C1=O (centres undefined),3,1,-4,nt,-2,16,nt,nt,nt
O=C(O)c1cccc(N2C(=O)C3CC=C(Cl)CC3C2=O)c1 (centres undefined),13,-1,-8,109*,0,42,57*,-20,-23
O=c1ccc2cc3c4c(c2o1)CCCN4CCC3,15,31,10,-8,-11,28,nt,nt,nt
CC1CCc2[nH]c3ccc(C(=O)N4CCCC(C(F)(F)F)C4)cc3c2C1 (centres undefined),6,3,-1,0,6,3,nt,nt,nt
O=C(COC(=O)c1cc2c(s1)CCCC2)Nc1ccc(Cl)cn1,15,0,3,-9,-2,14,nt,nt,nt
Cc1noc(C)c1NC(=O)N(C)C[C@H]1Oc2c(NC(=O)C3CCCCC3)cccc2C(=O)N([C@H](C)CO)C[C@@H]1C,4,-2,-6,-11,1,5,nt,nt,nt
COc1ccc(-c2c(-c3ccccc3OC)sc3ccccc23)cc1C=O,6,1,1,50*,-2,-2,19,-8,nt
N#CC(=C=[N-])C1=C(C#N)C(c2ccccc2F)C([n+]2ccccc2)C(O)(C2CC2)N1 (centres undefined),5,-1,8,-9,-2,-11,nt,nt,nt
O=C(O)c1cccc2c1/C(=N/Nc1ccc([N+](=O)[O-])cc1[N+](=O)[O-])c1ccccc1-2,-4,13,1,86*,17,-3,57*,-15,12*
CCC1(c2ccccc2)NC(=O)N(CC(=O)N(C)CC(=O)Nc2c(C)cccc2C)C1=O (centres undefined),-8,-1,3,2,0,0,-5,-3,nt
O=Cc1ccc(OC2OCCOC2Oc2ccc(C=O)cc2)cc1 (centres undefined),-1,-1,4,10,-2,-14,nt,nt,nt
COC(=O)[C@@H](Cc1c[nH]c2ccccc12)NC(=O)CCC(=O)c1ccc(Br)cc1,1,0,-7,-16,-2,-3,nt,nt,nt
CC(OC(=O)c1ccc(NS(=O)(=O)c2ccc3[nH]c(=O)[nH]c3c2)cc1)C(=O)Nc1ccc(Cl)cc1 (centres undefined),11,-2,7,-12,-2,-6,nt,nt,nt
